Test results as given in paper PMC2765529 (Journal of medicinal chemistry, 2009).
Several values for one entry are separate records, joined by “and”; a condition that tells them apart may be missing. Equal entries are not always repeated.

Key:
[1] = Tissue biodistribution and regional brain uptake in rats; type: in vivo, male Sprague-Dawley rats; details: for Blood uptake: i.v., mean ± SD, n=4 rats
[2] = Ex vivo autoradiography of rat brain; type: in vivo, male Sprague-Dawley rat; details: rat sacrificed 1 h p.i., 1 mm coronal sections
Summary of the method: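 A single mature male Sprague-Dawley rat received ∼500 μCi of the 18F-labelled test compound by tail-vein injection under isoflurane/oxygen anaesthesia. The rat recovered and was euthanised 1 h later. The brain was taken out quickly and set in a metal brain matrix with 1 mm slots. A 1.0 mm slice through the striatum was imaged by flatbed scanner and by electronic autoradiography.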

[3] = 5 min p.i., rat brain dissection

(-)-trans-2-Hydroxy-3-(4-(4-[^18F]fluorobenzoyl)piperidino)tetralin [(-)-[^18F]9e]
Bone uptake ([1]; 5 min p.i.): 0.334 ± 0.047 %ID/g | Brain uptake ([1]; 5 min p.i.): 0.823 ± 0.091 %ID/g | Fat uptake ([1]; 5 min p.i.): 0.132 ± 0.095 %ID/g | Heart uptake ([1]; 5 min p.i.): 0.321 ± 0.027 %ID/g | Kidney uptake ([1]; 5 min p.i.): 2.02 %ID/g and 2.018 ± 0.448 %ID/g | Muscle uptake ([1]; 5 min p.i.): 0.091 ± 0.018 %ID/g | Blood uptake ([1]; 5 min p.i.): 0.073 ± 0.010 %ID/g | Initial uptake in cerebellum [1, 3]: 0.743 %ID/g | Initial uptake in cortex [1, 3]: 0.911 %ID/g | Initial uptake in hippocampus [1, 3]: 0.837 %ID/g | Initial uptake in striatum [1, 3]: 0.911 %ID/g | Bone uptake ([1]; 30 min p.i.): 0.157 ± 0.004 %ID/g | Brain uptake ([1]; 30 min p.i.): 0.226 ± 0.014 %ID/g | Fat uptake ([1]; 30 min p.i.): 0.207 ± 0.018 %ID/g | Heart uptake ([1]; 30 min p.i.): 0.109 ± 0.014 %ID/g | Kidney uptake ([1]; 30 min p.i.): 1.896 ± 0.333 %ID/g | Lung uptake ([1]; 30 min p.i.): 0.481 ± 0.088 %ID/g | Muscle uptake ([1]; 30 min p.i.): 0.080 ± 0.008 %ID/g | Blood uptake ([1]; 30 min p.i.): 0.037 ± 0.002 %ID/g | Bone uptake ([1]; 1 h p.i.): 0.148 ± 0.015 %ID/g | Brain uptake ([1]; 1 h p.i.): 0.124 ± 0.013 %ID/g | Fat uptake ([1]; 1 h p.i.): 0.241 ± 0.021 %ID/g | Heart uptake ([1]; 1 h p.i.): 0.066 ± 0.008 %ID/g | Kidney uptake ([1]; 1 h p.i.): 1.298 ± 0.372 %ID/g | Lung uptake ([1]; 1 h p.i.): 0.327 ± 0.022 %ID/g | Muscle uptake ([1]; 1 h p.i.): 0.056 ± 0.010 %ID/g | Blood uptake ([1]; 1 h p.i.): 0.029 ± 0.005 %ID/g | Bone uptake ([1]; 2 h p.i.): 0.138 ± 0.006 %ID/g | Brain uptake ([1]; 2 h p.i.): 0.095 ± 0.016 %ID/g | Fat uptake ([1]; 2 h p.i.): 0.249 ± 0.036 %ID/g | Heart uptake ([1]; 2 h p.i.): 0.047 ± 0.009 %ID/g | Kidney uptake ([1]; 2 h p.i.): 1.339 ± 0.160 %ID/g | Lung uptake ([1]; 2 h p.i.): 0.199 ± 0.032 %ID/g | Muscle uptake ([1]; 2 h p.i.): 0.035 ± 0.007 %ID/g | Blood uptake ([1]; 2 h p.i.): 0.020 ± 0.002 %ID/g | accumulation in the cortex (autoradiogram) [2]: moderate accumulation | accumulation in the striatum (autoradiogram) [2]: high accumulation
